The values that follow come from PubChem BioAssay.

By viability is commonly meant a read-out of living cells in per cent, often relative to untreated cells. For orientation: inhibition means the relative decrease from the control value, in per cent.

Values without a mark were called inactive. Inconclusive results are not listed. Active and inactive are the calls of the source.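 The calls were made as follows, unless noted: active = growth inhibition above 25% in both replicates, a cutoff set 3 SD above the mean; inconclusive = above 25% in only one replicate; inactive = the rest.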

The nature of test [1]: OD615 S. cerevisiae growth inhibition, permissive medium, pilot counter-assay, permissive growth control for S. cerevisiae lifespan shortening project (AID 705). The settings on record: OD615, 24 h, at 10 µM, active compounds read high. Put shortly:
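Material: engineered DeaD yeast; compound dosing: one dose 10 µM, DMSO 0.25% final; measure: yeast growth inhibition indicated by reduced 24 h OD615; detection: OD615 turbidity read; incubation: cells pre-grown 4 h, then 24 h compound exposure, 30 °C humidified; medium: permissive synthetic complete medium with raffinose and galactose carbon sources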

Test [2] in a line: Restrictive medium S. cerevisiae growth inhibition, OD615, pilot screen of yeast lifespan reduction project, restrictive growth control (AID 706;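 active = growth inhibition above a set limit, 3 SD over mean compound inhibition, in both replicates, cut at about 43% in these data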;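 also: modified DeaD lifespan yeast strain shifted to restrictive glucose medium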). The conditions noted are these: OD615, 48 h, at 10 µM, active compounds read high. Summed up:
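material = engineered S. cerevisiae DeaD strain | medium = glucose-based CSMM-D restrictive medium | times = 4 h pre-incubation, 48 h exposure at 30 °C | technique = OD615 absorbance reading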

A short description of test [3]: viability gain of MRP-1-high H69AR cells under doxorubicin, pilot screen, MRP-1 activator project, CellTiter-Glo, duplicate (AID 807;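 active = viability increase at or above a cutoff of the median across tested compounds plus 3 SD, cut at about 8.5% in these data, passing the limit was not always enough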;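 also: compound pretreatment 18-22 h then 72 h combined with doxorubicin; 0% = doxorubicin alone and 100% = vehicle without doxorubicin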). The conditions noted are these: H69AR viability with doxorubicin, CellTiter-Glo luminescence; at 10 µM; active compounds read high.
Test [4] is described as follows: growth suppression of beta-catenin knockout HCT116, pilot screen, human colon tumor cells (AID 823;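 active = cell viability at or below a set limit in both duplicate runs, the limit being the all-compound median minus 4 SD, cut at about 23% in these data, passing the limit was not always enough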;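 also: 0% = wells killed by 20 µM Hyamine and 100% = untreated DMSO cell wells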). The settings on record: CellTiter-Glo, 60 h, at 10 µM, active compounds read low. Background: In ATP-based viability assays light output follows the ATP content of the culture.
Test [5] in a line: growth suppression of PTEN-deleted HCT116, pilot screen, cell-based, HCT116 clonal line, CellTiter-Glo (AID 824;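 active = viability at or below 27.92% in each of two runs, the all-compound median minus 4 SD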;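 also: 0% = 20 µM Hyamine control and 100% = vehicle cell control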). The conditions noted are these: 60 h, at 10 µM, active compounds read low.
Test [6] is described as follows: inhibitors of the yeast RAM network, pilot screen, dse1pr::URA3 reporter, 5-FOA selection (AID 869;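 active = inhibition over a set limit, the all-compound mean plus 3 SD, in both replicate runs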;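 also: 0% = DMSO wells with no growth and 100% = 10 µM 1-NA-PP1 with full growth; RAM network block rescues cells from 5-FOA so hits raise OD615 growth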). The settings on record: S. cerevisiae dse1pr::URA3 5-FOA growth, OD615, 2 d; at 10 µM; active compounds read high; strain carries analog-sensitive mutant Cbk1 kinase.
Test [7] can be described thus: RAM signaling pathway blockade in yeast – S. cerevisiae, Pdr1DBD-CYC8 efflux-inhibited sensitized strain, primary screen (AID 1298;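 active = RAM network inhibition above 8.4% in each of two replicates, 3 SD over the compound average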;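 also: 0% = DMSO untreated cells without growth and 100% = 10 µM 1-NA-PP1 full growth; higher means more yeast growth rescued from 5-FOA killing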). The conditions noted are these: S. cerevisiae cbk1-as DSE1-URA3 strain, 5-FOA growth OD615, 2 d; at 50 µM; active compounds read high.

Regarding `Cc1nccn1-c1c2c(c(C#N)c3nc4ccccc4n13)CCC2`, the results for the growth inhibition in test [1] and in test [2] were -8.38% and -2.89%, respectively. Further, in test [3], the viability increase is -2.34%. Moreover, the results for the viability in test [4] and in test [5] were 97.3% and 93.1%, respectively. In test [6], the inhibition was 2.08%. For the same molecule, the RAM network inhibition in test [7] is 2.4%.
For `Cc1cc(SCC(=O)OCC(=O)N2CCN(C(=O)c3ccco3)CC2)c(C)cc1Br`, the growth inhibition in test [1] was -2.27%; in test [2] it was 4.81%. In test [3], the viability increase is -2.19%. In addition, the viability is 91.4% in test [4] and 98.2% in test [5]. For the same molecule, the inhibition in test [6] was 0.31%. Besides, in test [7], the RAM network inhibition was 0.4%.
Regarding `CS(=O)(=O)Nc1ccccc1Oc1ccccc1`, the growth inhibition is -4.92% in test [1] and 2.56% in test [2]. The viability increase in test [3] is -0.66%. The viability was 97.5% in test [4] and 92.8% in test [5]. Also, in test [6], the inhibition is -0.23%. Further, the RAM network inhibition in test [7] was -0.46%.
On to `COc1ccc(S(=O)(=O)Cc2ccc(C(=O)N3CCN(c4cccc(C)c4C)CC3)o2)cc1`, for which the growth inhibition in test [1] is -1.63%; in test [2], -1.19%. The viability increase in test [3] was -5.44%. Also, the viability in test [4] is 13% (active); in test [5], 17.6% (active). In test [6], the inhibition was 1.52%. Also, in test [7], the RAM network inhibition was 3.74%.
For the molecule `c1ccc(-c2ccccc2-n2cnnn2)cc1`, the growth inhibition is 4.66% in test [1] and 3.99% in test [2]. Besides, in test [3], the viability increase was -0.54%. Also, the viability is 97.3% in test [4] and 95.3% in test [5]. In test [6], the inhibition was 1.77%. Further, the RAM network inhibition in test [7] was 0.51%.
With `CCCCNC(=O)C1c2cc(OC)c(OC)cc2C(=O)N(C)C1c1ccc(OC)cc1` (stereo unspecified), the growth inhibition in test [1] was -7.31%; in test [2], -7.21%. For the same molecule, the viability increase in test [3] is -2.49%. Further, the viability in test [4] was 92.5%; in test [5] it was 98.4%. Besides, the inhibition in test [6] was 1.63%. The RAM network inhibition in test [7] is 1.97%.
`CCOc1ccc(C2CC(c3ccc(OC)c(OC)c3)n3nc(N)nc3N2)cc1` (stereo unspecified): the results for the growth inhibition in test [1] and in test [2] were 2.68% and 5.4%, respectively. In test [3], the viability increase was 0.31%. The viability in test [4] is 101%; in test [5], 92.7%. In test [6], the inhibition was 2.06%. Moreover, in test [7], the RAM network inhibition was 5.15%.
Consider `COC(=O)CCC(=O)Nc1nc(-c2ccccc2)cs1`, for which the figures for the growth inhibition in test [1] and in test [2] were -18.5% and -17.9%, respectively. Besides, the viability increase in test [3] is -0.35%. Besides, the viability in test [4] is 99%; in test [5], 99.1%. The inhibition in test [6] was 0.475%. In addition, in test [7], the RAM network inhibition is 11%.
In the case of `CC1(C)CC(=O)C(C=NC2CCCCC2)=C(O)C1`, the growth inhibition in test [1] is 0.43%; in test [2], -1.72%. Further, the viability increase in test [3] is -1.23%. Moreover, the results for the viability in test [4] and in test [5] were 98.7% and 94.8%, respectively. Also, in test [6], the inhibition is 1.33%. Moreover, the RAM network inhibition in test [7] is -1.28%.
As for `CC(=O)Nc1nc2n(n1)C(c1ccccc1)C=C(c1ccccc1)N2` (stereo unspecified), the growth inhibition in test [1] is -7.58%; in test [2], 4.18%. Also, in test [3], the viability increase was -2.94%. The viability is 99.9% in test [4] and 106% in test [5]. For the same molecule, the inhibition in test [6] is 1.06%. In addition, the RAM network inhibition in test [7] was 1.19%.
In the case of `COc1ccc(S(=O)(=O)Cc2ccc(C(=O)N3CCCC3)o2)cc1`, the values for the growth inhibition in test [1] and in test [2] were 5.75% and -2.15%, respectively. For the same molecule, the viability increase in test [3] was -1.61%. The viability in test [4] is 96.7%; in test [5], 91%. For the same molecule, the inhibition in test [6] is 1.11%. For the same molecule, in test [7], the RAM network inhibition is 4.21%.
Regarding `O=C(Nc1ccc(N2CCCC2)c(Cl)c1)c1ccc(Br)o1`, the growth inhibition in test [1] was 3.44%; in test [2] it was 17%. The viability increase in test [3] is -4.13%. Also, the viability was 78.2% in test [4] and 79.2% in test [5]. Moreover, in test [6], the inhibition is 0.885%. Further, in test [7], the RAM network inhibition was 3.68%.
Turning to `Cc1onc(-c2ccccc2)c1C(=O)NC(C)C`, the growth inhibition was -11.8% in test [1] and -8.11% in test [2]. In addition, the viability increase in test [3] was 0.11%. Further, the viability in test [4] is 105%; in test [5], 98.8%. Moreover, in test [6], the inhibition is 0.105%. The RAM network inhibition in test [7] was 3.45%.
For the molecule `CCC(C)NC(=O)c1ccc(CS(=O)(=O)c2ccc(OC)cc2)o1` (stereo unspecified), the growth inhibition in test [1] is 4.79%; in test [2], -1.07%. In test [3], the viability increase was -1.33%. In addition, the figures for the viability in test [4] and in test [5] were 104% and 93.2%, respectively. In test [6], the inhibition is 0.73%. Moreover, the RAM network inhibition in test [7] was -2.32%.
As for `CC1Cn2c(nnc2-c2cccc(N)c2)S1` (stereo unspecified), the growth inhibition in test [1] was 1.06%; in test [2] it was 14.3%. The viability increase in test [3] was -1.3%. Moreover, the viability in test [4] is 98.7%; in test [5], 100%. In test [6], the inhibition is 1.52%. For the same molecule, the RAM network inhibition in test [7] was 3.44%.
As for `CC(=O)Nc1ccc(S(=O)(=O)Nc2cccc(C(=O)NC(C)(C)C)c2)cc1`, the results for the growth inhibition in test [1] and in test [2] were -5.5% and -5.24%, respectively. For the same molecule, in test [3], the viability increase is -1.14%. Also, the viability is 92.1% in test [4] and 88.2% in test [5]. Also, the inhibition in test [6] was 1.53%. Moreover, the RAM network inhibition in test [7] is 6.92%.
Regarding `CCn1c(=NC(=O)CN2C(=O)CCC2=O)sc2c(OC)ccc(OC)c21`, the growth inhibition in test [1] was -5.83%; in test [2], -14.7%. The viability increase in test [3] is -2.94%. Besides, the figures for the viability in test [4] and in test [5] were 87.4% and 96%, respectively. The inhibition in test [6] is 2.75%. Besides, the RAM network inhibition in test [7] was 6.17%.
For the molecule `O=C(c1cc(F)c(F)cc1Cl)N1CCCCC1`, the growth inhibition is -2.35% in test [1] and 1.34% in test [2]. The viability increase in test [3] was -1.35%. The viability in test [4] is 92.1%; in test [5] it was 90.6%. In test [6], the inhibition was 2.08%. Also, the RAM network inhibition in test [7] is 2.31%.
